# Source: PubChem
# Shown are actives, neighbours in structure and some others; about 3.7% of the full set was active somewhere.
# hERG rescue: hERG rescue from dofetilide block, primary screen, cell-based, CHO-hERG, FluxOR thallium flux, dofetilide IC70; dofetilide IC70 present; activation (rescue from dofetilide block), less the hit threshold, % at 10 µM; 310,000 compounds, 0.51% hits;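 active = activation above the mean of controls blocked by dofetilide plus 5 SD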;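 also: thallium influx through hERG after potassium depolarization seen as dye fluorescence rise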
# KCNQ1 block: inhibitors of human KCNQ1 channel, primary screen, cell-based, thallium flux, high-throughput. Potassium voltage-gated channel subfamily KQT member 1 (Homo sapiens), P51787. CHO-K1 KCNQ1, FluxOR thallium flux fluorescence; active compounds read high. B-score at 10 µM. 310,000 compounds, 1.3% hits. AID 2642, 2010;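 active = compounds whose thallium flux B-score, printed positive for inhibition, exceeds three library SD while starting fluorescence stays within three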;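 also: channel opened by potassium depolarization with thallium stimulus after 20 min compound exposure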
# Kir21 block: inhibitors of mouse Kir2.1 inward-rectifier potassium channel | Inward rectifier potassium channel 2 (Mus musculus), P35561 | HEK293-Kir2.1, FluxOR thallium flux fluorescence; active compounds read low | B-score at 10 µM | 310,000 compounds, 0.85% hits;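 active = fluorescence ratio B-score at or below minus 3 SD of library scores, with starting-brightness B-score within 2 SD, cut at about -4.2 in these data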;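 also: channel flux triggered by added potassium and thallium sulfate stimulus; B-score of peak minus minimum fluorescence over baseline after thallium stimulus; more negative B-score means stronger Kir2.1 block with less thallium influx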
# KCNQ1 pot: potentiators or activators of KCNQ1 channel, primary screen, cell-based, thallium flux, high-throughput; Potassium voltage-gated channel subfamily KQT member 1 (Homo sapiens), P51787; 310,000 compounds, 0.35% hits; B-score at 10 µM; AID 2648, 2010; CHO-K1 KCNQ1, thallium flux FluxOR fluorescence; active compounds read high;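 active = fluorescence ratio B-score, a plate-corrected score, at least three library SD, with initial intensity B-score within 5 SD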
#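 Doses: Single concentration per compound, DMSO matched to controls | Test system: KCNQ1-transfected CHO-K1 cells | Timing: 90 min dye loading and 20 min compound exposure, both at room temperature | Measured by: Kinetic FluxOR thallium fluorescence, 10-s 1-Hz baseline, 110-s post-stimulus read | Medium: Assay buffer with matched DMSO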
# KCNK3 block: human KCNK3 channel inhibitors, primary screen, CHO cells, FluxOR thallium flux, B-score. Potassium channel subfamily K member 3 (Homo sapiens), O14649. FluxOR fluorescence; active compounds read low. B-score at 10 µM. 340,000 compounds, 0.84% hits. AID 602410, 2012;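 active = B-score under library mean minus 4 SD, starting fluorescence ratio at most library mean plus 5 SD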;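 also: more negative B-score means stronger inhibition of thallium flux through KCNK3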
# KCNK9 inh: KCNK9 potassium channel inhibitors, primary screen, HEK293 cells, thallium flux; Potassium channel subfamily K member 9 (Homo sapiens), Q9NPC2; FluxOR thallium flux fluorescence; active compounds read low; B-score at 10 µM; 310,000 compounds, 1.2% hits; AID 488922, 2010;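 active = ratio B-score over 3 SD below the library mean, with starting fluorescence within 5 SD of its mean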;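 also: negative B-score means less thallium flux so channel inhibition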
# KCNQ1 inh valid: KCNQ1 potassium channel inhibitors, confirmation, cell-based, Tl flux, duplicate; shares compounds with KCNQ1 block; KCNQ1 cell line, FluxOR thallium flux fluorescence; inhibition, % at 10 µM; 1,600 compounds, 93% hits;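 active = primary screen active, with duplicate mean exceeding buffer control mean plus 3 SD of buffer wells, cut at about 28% in these data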;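 also: 0% = buffer control ratio and 100% = XE991 inhibitor control ratio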
# CHO KCNQ1 ctr: thallium flux effects in parental CHO cells, counter-screen for KCNQ1 inhibitor project, cell-based, Tl flux. shares compounds with KCNQ1 block. parental CHO-K1, FluxOR thallium flux fluorescence ratio; active compounds read low; zero means no signal rise above baseline. fluorescence ratio (Tl flux) at 10 µM. 1,600 compounds, 21% hits;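 active = mean of duplicate thallium-flux fluorescence ratios in parental host cells more than 5 SD below the buffer control mean, cut at about 0.38 in these data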;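 also: ratio is peak minus minimum fluorescence divided by baseline fluorescence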
# KCNQ1 APC inh: KCNQ1 channel inhibitors, confirmation, orthogonal assay, cell-based, automated electrophysiology; shares compounds with KCNQ1 block; KCNQ1-CHO cells, automated patch clamp current; calls only at 10 µM; 490 compounds, 20% hits; AID 624120, 2012;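 active = KCNQ1 current drop exceeding 3 SD of negative control wells, seen in both duplicate runs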;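 also: steady state current during a 2 s step from -80 to +40 mV; negative values mean current inhibition and positive values mean potentiation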
# KCNQ2 inh: KCNQ2 channel inhibition, selectivity assay for KCNQ1 inhibitor project, cell-based. shares compounds with KCNQ1 block. KCNQ2 cells, FluxOR thallium flux fluorescence. inhibition, % at 10 µM. 1,600 compounds, 71% hits. AID 651746, 2012;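 active = mean percent inhibition of the KCNQ2 thallium signal more than 5 SD above the buffer-only control wells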;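 also: KCNQ2 expressed in CHO cells; 0% = buffer control wells and 100% = XE-991 inhibitor control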
# KCNQ1-KCNE1 inh: KCNQ1/KCNE1 channel inhibition, selectivity assay for KCNQ1 inhibitor project, CHO-K1 cells, thallium flux, FluxOR. shares compounds with KCNQ1 block. FluxOR thallium flux fluorescence. inhibition, % at 10 µM. 1,600 compounds, 77% hits. AID 652147, 2013;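 active = mean percent inhibition of duplicate wells above the buffer-only control mean plus 3 SD of those controls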;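 also: 0% = buffer only wells and 100% = XE-991 inhibitor control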
# The depositor's hits bear a star; i = inactive; . = no result given; + = active, no number.
SMILES,hERG rescue,KCNQ1 block,Kir21 block,KCNQ1 pot,KCNK3 block,KCNK9 inh,KCNQ1 inh valid,CHO KCNQ1 ctr,KCNQ2 inh,KCNQ1-KCNE1 inh,others
OCCNCCCOc1ccc(Cl)cc1Br,-15,i,-1.6,i,i,i,.,.,.,.,
COc1ccc(Cl)cc1NC(=O)CNCc1cccs1,-8,i,1.4,i,i,i,.,.,.,.,
Cc1cc(NC(=O)c2ccc(F)cc2F)n(-c2nc3ccccc3[nH]2)n1,0,i,0.52,i,i,i,.,.,.,.,
Cc1cc2ncn(CS(C)(=O)=O)c2cc1C,-14,i,0.27,i,i,i,.,.,.,.,
Cc1nn(CC(=O)N(C)c2c(N)n(Cc3ccccc3)c(=O)[nH]c2=O)c(C)c1[N+](=O)[O-],.,.,.,.,i,.,.,.,.,.,
Cc1ccc(C)c(NC(=S)NCCSc2ccc(Cl)cc2)c1,-11,8*,-1.9,i,i,i,122*,0.43,90%*,122%*,KCNQ1 APC inh=i
O=c1c(Cc2ccc(Cl)cc2Cl)c(O)ccn1Cc1ccncc1,-4,i,0.54,i,i,i,.,.,.,.,
CCCCCCNC(=O)C(C#N)c1nc2ccccc2nc1N1CCCC1 (stereo unspecified),-8,9*,-2.2,i,i,i,+,0.2*,i,i,
Cc1ccc(OCCN2CCN(c3ncnc4sc(C)c(C)c34)CC2)cc1,-19,11*,-2.8,i,-11*,i,126*,0.37*,140%*,108%*,
CCN1C(=O)C(CC(=O)Nc2ccc(Br)cc2)N(CCCc2ccccc2)C1=S (stereo unspecified),-14,8*,-0.01,i,i,i,140*,0.33*,115%*,196%*,
O=C1CCCCC1C(Nc1ccc(Br)cc1)c1ccccc1 (stereo unspecified),-3,8*,1.1,i,i,-6.6*,126*,0.44,89%*,172%*,KCNQ1 APC inh=+
COc1ccccc1CNC(=O)C(=O)Nc1ccc(C(=O)N2CCC(C)CC2)cc1,-6,i,-1.2,i,i,i,.,.,.,.,
CC1CN(C(=O)CCC(=O)NCc2ccccn2)c2ccccc2O1 (stereo unspecified),-4,i,-0.78,i,i,i,.,.,.,.,
Cc1ccc(S(=O)(=O)c2cc3c(=O)n4ccccc4nc3n(CCc3ccccc3)c2=N)cc1,-6,6*,0.51,i,i,i,100*,0.36*,118%*,140%*,
COc1ccccc1-c1cnn2c(NCCc3ccccc3)cc(C)nc12,-9,7*,-0.69,i,i,i,66*,0.41,75%*,119%*,
CN(C)c1cccc(C(=O)Nc2ccc(S(=O)(=O)Nc3nccs3)cc2)c1,.,.,.,.,i,.,.,.,.,.,
O=C1CSc2ccc(C(=O)Nc3cccc(S(=O)(=O)Nc4ccc(Br)cc4)c3)cc2N1,-10,10*,-0.28,i,i,i,138*,0.33*,101%*,188%*,
COc1ncnc2c1sc1nc(-c3ccccc3)c3c(c12)CCCC3,-13,10*,0,i,i,i,103*,0.42,96%*,131%*,KCNQ1 APC inh=i
